Seven molecules from ChEMBL document CHEMBL3124852, “Synthesis and evaluation of (-)-Massoialactone and analogues as potential anticancer and anti-inflammatory agents” (Eur J Med Chem, 2014) can be followed below.

The IC50 is the concentration at which inhibition is half-maximal. Higher therefore signals weaker potency.

One series has as its system K562. Briefly: Cytotoxicity against human K562 cells after 72 hrs by MTT assay. The series is classed as functional, cell-based. The conditions noted are these: K562, 72 h. The essentials:
(§1)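 Tumour cells plated at 10⁵ cells/mL (adherent) or 3 × 10⁵ cells/mL (leukaemias) in medium with fetal bovine serum, 2 mM glutamine, penicillin/streptomycin, 37 °C, 5% CO₂. Compounds ([…], 0.1% DMSO) added for 72 h; MTT (5 mg/mL stock) added at 69 h, formazan dissolved in DMSO after 3 h, read at 595 nm. IC50 with 95% CI from nonlinear regression, two experiments.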
In general terms: Formazan colour is commonly taken as a measure of viable cells.

The next series concerns HL-60. Description: Cytotoxicity against human HL60 cells after 72 hrs by MTT assay. The series is classed as functional, cell-based. The conditions noted are these: HL-60, 72 h. Put shortly: as §1
Another series relates to HT-29. Briefly: Cytotoxicity against human HT-29 cells after 72 hrs by MTT assay. The conditions noted are these: HT-29, 72 h. In kind it is functional, cell-based. The essentials:
as §1

The next series has as its system NCI-H292. Description: Cytotoxicity against human NCI-H292 cells after 72 hrs by MTT assay. In kind it is functional, cell-based. As to conditions: NCI-H292, 72 h. Put shortly:
as §1

Another series relates to MCF7. Briefly: Cytotoxicity against human MCF7 cells after 72 hrs by MTT assay. In kind it is functional, cell-based. As to conditions: MCF7, 72 h.
Series [1] in a line: Cytotoxicity against LPS-stimulated Balb/c mouse peritoneal macrophages assessed as cell viability after 24 hrs by MTT assay. In kind it is cell-based. As to conditions: peritoneal macrophage cell. Put shortly: (§2)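 Adherent thioglycollate-elicited Balb/c peritoneal macrophages exposed 24 h to compound (3.1–25.0 µg/mL) and/or LPS (1 µg/mL), then MTT (5 mg/mL stock) added for 4 h; formazan dissolved in DMSO, absorbance 550 nm. Cell death % = (1 − A_test/A_control) × 100. Quadruplicate wells, three independent experiments; mean ± SD.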

The nature of series [2]: Antiinflammatory activity in Balb/c mouse peritoneal macrophages assessed as reduction in LPS-induced TNF-alpha production at 3.1 ug/ml after 24 hrs by ELISA relative to control. The series is classed as functional, Peritoneal macrophage cell. The essentials:
(§3)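 Thioglycollate-elicited (2.5 mL 3%, i.p., 72 h) peritoneal cells from Balb/c mice, viability checked by trypan blue, cultured at 5 × 10⁶ cells/mL in RPMI-1640 + 10% FBS; non-adherent cells removed after 2 h at 37 °C, 5% CO₂. Adherent macrophages treated with compound plus LPS (1 µg/mL) 24 h; supernatant collected. Mean ± SD of three independent experiments; ANOVA with Newman-Keuls versus medium-only cells.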
In general terms: In an ELISA, binding on a coated surface is turned into a signal by an enzyme label.

Series [3] in a line: Antiinflammatory activity in Balb/c mouse peritoneal macrophages assessed as reduction in LPS-induced nitric oxide production at 3.1 ug/ml after 24 hrs by Griess method relative to control. In kind it is functional, Peritoneal macrophage cell. Put shortly:
as §3
In general terms: The Griess reaction detects nitrite, a stable product of nitric oxide.

Series [4] is described as follows: Cytotoxicity against LPS-stimulated Balb/c mouse peritoneal macrophages assessed as cell viability at 25 ug/ml after 24 hrs by MTT assay relative to control. In kind it is cell-based, Peritoneal macrophage cell. As to conditions: read-out: Activity. Put shortly:
as §2

Series [5] is described as follows: Cytotoxicity against LPS-stimulated Balb/c mouse peritoneal macrophages assessed as cell viability at 12.5 ug/ml after 24 hrs by MTT assay relative to control. In kind it is cell-based, Peritoneal macrophage cell. The conditions noted are these: read-out: Activity. The essentials:
as §2

The nature of series [6]: Cytotoxicity against LPS-stimulated Balb/c mouse peritoneal macrophages assessed as cell viability at 6.2 ug/ml after 24 hrs by MTT assay relative to control. The series is classed as cell-based, Peritoneal macrophage cell. The conditions noted are these: read-out: Activity. Put shortly:
as §2

The nature of series [7]: Cytotoxicity against LPS-stimulated Balb/c mouse peritoneal macrophages assessed as cell viability at 3.1 ug/ml after 24 hrs by MTT assay relative to control. The series is classed as cell-based, Peritoneal macrophage cell. The conditions noted are these: read-out: Activity. Put shortly:
as §2

SMILES strings stand for the structures. ≈ marks a conversion by molar mass, not a printed value.

Regarding `CCCCC[C@@H]1CC=CC(=O)O1`, the half-inhibitory concentration (IC50) in the series on K562 turned out to be 20.2 µg/mL (≈ 120 µM); with HL-60, 16 µg/mL (≈ 95.1 µM); in the series on HT-29, 22.6 µg/mL (≈ 134 µM); with NCI-H292, 11.3 µg/mL (≈ 67.2 µM); in the series on MCF7, 60 µg/mL (≈ 357 µM).
On to `O=C1C=CCC(COc2ccccc2)O1` (configuration not stated), for which the Activity result in series [1] is “Dose-dependent effect”; in series [2], 112.4 pg/mL; in [3], 5.2 µM. In series [4], the viability at 24 h, 25 ug/ml stood at 0%. Moreover, the viability at 24 h, 12.5 ug/ml in [5] was found to be 0%. In addition, in [6], the viability at 24 h, 6.2 ug/ml worked out at 47.3%. For the same molecule, the viability at 24 h, 3.1 ug/ml in series [7] stood at 93%. Moreover, the IC50 in the series on K562 was 2.9 µg/mL (≈ 14.2 µM); in the series on HL-60 it was 5.4 µg/mL (≈ 26.4 µM); in the series with HT-29 it was 4.4 µg/mL (≈ 21.5 µM); in the series on NCI-H292, 0.8 µg/mL (≈ 3.92 µM); in the series with MCF7, 22.5 µg/mL (≈ 110 µM).
For the molecule `CCC1CC=CC(=O)O1` (configuration not stated), the 50% inhibitory concentration (IC50) in the series with HT-29, in the series with NCI-H292 and in the series with MCF7 was > 100 µg/mL throughout.
As to `O=C1C=CCC(c2ccccc2)O1` (configuration not stated), the Activity result in series [1] is reported as “Dose-dependent effect”. Besides, in series [4], the viability at 24 h, 25 ug/ml amounted to 7.4%. The viability at 24 h, 12.5 ug/ml in series [5] stood at 1%. In addition, the viability at 24 h, 6.2 ug/ml in [6] is 30.9%. Further, in series [7], the viability at 24 h, 3.1 ug/ml is 34.5%. The concentration for half-maximal inhibition (IC50) in the series with K562 was determined as 8.9 µg/mL (≈ 51.1 µM); in the series with HL-60, 13.2 µg/mL (≈ 75.8 µM); in the series with HT-29, 10.9 µg/mL (≈ 62.6 µM); in the series on NCI-H292 it was 9.1 µg/mL (≈ 52.2 µM); in the series with MCF7, 22.9 µg/mL (≈ 131 µM).
As for `C=CCOCC1CC=CC(=O)O1` (configuration not stated), the Activity entry is “Dose-dependent effect” in [1], 210 pg/mL in series [2] and 2.7 µM in [3]. Moreover, in series [4], the viability at 24 h, 25 ug/ml amounted to 7.7%. Besides, the viability at 24 h, 12.5 ug/ml in series [5] was determined as 51.1%. Besides, the viability at 24 h, 6.2 ug/ml in series [6] was 77.2%. Also, in series [7], the viability at 24 h, 3.1 ug/ml is 100%. Moreover, the IC50 with K562 came to 50 µg/mL (≈ 297 µM); in the series on HL-60, 25.5 µg/mL (≈ 152 µM); with HT-29, 18.4 µg/mL (≈ 109 µM); in the series on NCI-H292, 16.6 µg/mL (≈ 98.7 µM); with MCF7, 44.6 µg/mL (≈ 265 µM).
`COc1cccc2c1C(=O)c1c(O)c3c(c(O)c1C2=O)C[C@@](O)(C(=O)CO)C[C@@H]3O[C@H]1C[C@H](N)[C@H](O)[C@H](C)O1` [DOXORUBICIN]: the half-inhibitory concentration (IC50) worked out at 0.26 µg/mL (≈ 0.478 µM) in the series with K562 and 0.02 µg/mL (≈ 0.0368 µM) in the series with NCI-H292.
Take `C=CCCC1CC=CC(=O)O1` (configuration not stated): in series [1], the Activity result is recorded as “Dose-dependent effect”. Also, the viability at 24 h, 25 ug/ml in [4] came out at 2.5%. Also, in series [5], the viability at 24 h, 12.5 ug/ml came to 19.7%. Also, the viability at 24 h, 6.2 ug/ml in [6] is 45.4%. Also, the viability at 24 h, 3.1 ug/ml in series [7] amounted to 57%. The half-maximal inhibitory concentration (IC50) with HT-29, in the series with NCI-H292 and in the series on MCF7 was > 100 µg/mL each time.
